Here are results for two compounds from article PMC9929523 (International Journal for Parasitology: Drugs and Drug …, 2023).

In general, microsomal CLint refers to a measure of how fast metabolising enzymes remove a compound, apart from limits set by blood flow. Read a high microsomal CLint as faster metabolism. For orientation: AUC(0-inf) means the area under the concentration-time curve extrapolated to infinity. A word on the Cmax: it is the highest concentration seen after dosing. Broadly, the Tmax is the time from dosing to the highest level. Broadly, the clearance is a measure of how efficiently the substance is removed, as volume per time. The low end stands for a low capacity for elimination, the high end for a high capacity for elimination. The half-life is how long it takes for the measured level to halve. A higher half-life goes with slow loss. The CL/F is the apparent clearance, not corrected for the fraction that reaches the circulation. A word on the bioavailability: it is the share of a dose that reaches the circulation, judged against a reference dose that is usually intravenous. A higher bioavailability goes with good availability.

Where “and” joins values, the source holds several entries; their conditions need not be identical. Identical values can stand only once. Like-named read-outs stand apart in the source and are kept apart here.

Series [1] has as its system Schistosoma mansoni. In words: S. mansoni killing in vitro. It is filed as cell-based. The method in brief:
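Hamster-derived adult male worms, 10 per well, in DMEM with 10% heat-inactivated FBS and antibiotic/antimycotic. Dosed within 2–4 h of harvest from 100X DMSO spikes: 0–143 μM, triplicate, 45 min at 37 °C, 5% CO2. Second set used 143 μM or DMSO for 15, 30 or 45 min. Worms washed thrice and cultured 14 days, medium changed every other day. Daily survival scored by motility, shedding, opacity and tegument blebbing; Kaplan-Meier curves.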

The nature of series [2]: Clinical human OXA pharmacokinetics. It is filed as in vivo. Particulars: 40 mg/kg dose, assuming dose proportionality.
Series [3] in a line: Estimation of human hepatic inlet. It is filed as in vivo.
Series [4] is described as follows: Hepatic microsomal stability. The class given is in vitro ADME. Particulars: mouse, liver microsomes, pH 7.4, intrinsic clearance, 1 μM OXA, 0.2 mg protein per ml. An outline of the steps:
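Test compound (1 μM) incubated with mouse hepatic microsomes at 1, 0.5 and 0.2 mg/mL in 100 mM potassium phosphate, pH 7.4. Samples filtered and analysed by LC-MS/MS. Log-transformed data gave half-life. CLint (μl/min/mg) = ln2 × incubation volume / (half-life × mg protein). Unbound CLint came from the y-intercept of microsomal concentration vs 1/CLint.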
Background: Liver microsomes are vesicles of endoplasmic reticulum, rich in cytochrome P450 enzymes.

The nature of series [5]: Blood to plasma ratio, Rb. The class given is in vitro ADME. To be noted: female, C57Bl/6J, mouse, fresh heparinized whole blood and fresh plasma. An outline of the steps: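 Heparinized whole blood from female C57Bl/6J mice and matching fresh plasma were each spiked from a 10 mM DMSO stock to a final 5 μM and held 30 min at 37 °C. Samples were spun at 8000×g for 3 min, extracted into ACN/MeOH with diclofenac internal standard, and measured by LC-MS/MS. Rb = concentration in directly spiked plasma / concentration in plasma from spiked blood.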

Series [6] in a line: Mouse pharmacokinetics. It is filed as in vivo.
A short description of series [7]: Tissue distribution in wild-type C57Bl/6J mice. The class given is in vivo, mouse. Particulars: 4-h time point, 100 mg/kg oral dose.
In series [8] the test system is P-gp efflux transporter. In words: Tissue distribution in P-gp knockout mice. The class given is in vivo, mouse. To be noted: wild-type vs P-gp knockout mice, 4 h after 100 mg/kg oral dose.
A short description of series [9]: Formulation solubility. The class given is physicochemical. The method in brief:
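The aim was an oral dosing vehicle. Co-solvent solutions (polyethylene glycol or ethanol) were checked for precipitation by diluting 1:10 into saline. A 10 mg/ml solution was prepared in 100 mM acetate buffer, pH 4.5.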

The conditions of series [10]: ref Daneshmend and Homeida, 1987, cited from earlier work.
Series [11] can be described thus: Estimation of mouse hepatic inlet.
The test system of series [12] is S. haematobium. To be noted: meta-analysis, S. haematobium infections; ref Zwang and Olliaro, 2014; cited from earlier work.
Series [13] relates to S. mansoni. Particulars: meta-analysis, S. mansoni infections; ref Zwang and Olliaro, 2014; cited from earlier work.
Series [14] relates to schistosomiasis. Particulars: sub-Saharan Africa; ref Doenhoff et al., 2009; cited from earlier work.
Where [15] appears, read: female, C57Bl/6J, mouse, plasma, iv, 3 mg/kg.
The mark [16] stands for this setting: female, C57Bl/6J, mouse, plasma, po, 100 mg/kg, pH 4.5.
[17] abbreviates: patients n = 9, single oral dose 1000 mg.
The mark [18] stands for this setting: 100 mg/kg PO acetate buffer, WinNonlin one-compartment model.
Where [19] appears, read: 100 mg/kg PO acetate buffer, method of residuals.

`CC(C)NCC1CCc2cc(CO)c([N+](=O)[O-])cc2N1` (stereo not drawn) [OXA, oxamniquine]: the “worm killing at lower concentrations” value in series [1] (35.75 μM and 14.3 μM, 45 min exposure, 14 days) was “minimal worm killing”. Also, the worm survival entry in [1] (71.5 μM, 45 min exposure, 14 days) is listed as “significantly reduced”. In addition, the worm survival result in series [1] (143 μM, 45 min exposure, 14 days) is given as “significantly reduced”. This compound also registered a worm killing in [1] (143 μM, 45 min exposure, adult male worms, 14 days) of 90%. For the same compound, the “efficacy of worm killing with shorter exposure times” value in series [1] (143 μM, exposure 15 and 30 min) was “maintained”. Moreover, the “expected maximal plasma levels” value in series [2] is 9 to 14 µM. In addition, the “rate of absorption in the human intestine” value in series [3] was “approximately 2.5 % per minute”. Besides, in series [4], the microsomal CLint at 1 μM is 196 µL/min/mg. Moreover, the blood plasma ratio at 30 min, 5 μM in [5] is 1.6. Also, in [6] (100 mg/kg PO, 100 mM acetate buffer pH 4.5), the Cl clearance came to 159 ± 3 mL/min/kg. Also, in series [6] (setting [15]), the AUC(0-inf) came out at 1.1 µM·h, the peak level (Cmax) was 2.2 ± 0.1 µM, the Tmax was 5 min and the clearance came out at 157 ± 3 mL/min/kg. The compound also gave a half-life in series [6] (setting [15]) of 51 ± 6 min. Also, in [6] (setting [16]), the AUC(0-inf) was determined as 26.1 ± 1.7 µM·h, the CL/F was 230 ± 14 mL/min/kg, the Cmax amounted to 11.8 ± 1.6 µM and the Tmax was 50 min. In [6] (setting [16]), this compound registered a bioavailability of 69.5 ± 5.3% and a half-life of 58 ± 6 min. Also, in series [7], the “bile concentration relative to liver tissue” value was 15 fold. Further, in series [8], the “impact of efflux transporter P-gp on tissue distribution” value was “no indication that the efflux transporter P-gp impacts tissue distribution”. For the same compound, in [9], the “solubility dependence on pH” value is reported as “increases at low pH”. In [9] (100 mM acetate buffer, pH 4.5), this compound showed a stable solution concentration of 10 mg/mL. Also, in series [10] (human, approximately 20 mg/kg oral dose), the peak plasma concentrations is 4 to 7 µM. For the same compound, in series [10] (setting [17]), the “AUC(0-∞)” value is 20.2 ± 4.9 µM·h, the Cmax was 4.5 ± 0.9 µM, the T1/2 was 151 ± 23 min and the time to peak (Tmax) is on record as 103 ± 12 min. Further, in series [11] (setting [18]), the “Inlet Concentration (portal)” value is 118 µM and 118 ± 10 µM; the “ka absorption rate constant” value is 0.043 min⁻¹. For the same compound, in series [11] (setting [19]), the “Inlet Concentration (portal)” value is 132 µM and 132 ± 11 µM; the “ka absorption rate constant” value is 0.049 min⁻¹. Moreover, the k el in [11] (C57Bl/6J, mouse, in vivo, po, 100 mg/kg, ke elimination rate constant, 100 mg/kg PO acetate buffer, method of residuals) was 0.0002 s⁻¹. Further, the “fraction orally absorbed (Fa x Fg)” value in series [11] (mouse, true value could range between 0.7 and 1) is 0.7.
With `O=C(C1CCCCC1)N1CC(=O)N2CCc3ccccc3C2C1` (stereo not drawn) [praziquantel], the cure rate is reported as 77.1% in [12] and 76.7% in series [13]. The cure rates in series [14] was 60–90%.
